Read-outs that look alike come from different tables or passages of the source.
What was measured:
[1] = tested on: T-47D human breast carcinoma cells; assay: MTT cell toxicity assay; type: cell-based; conditions: for GI50: 72 h, read-out: cancer cell growth inhibition, GI50; for times more potent than PrTPP: MTT test
Outline: (§1)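 Cells were seeded at 5 × 10^3/well in medium with 10% FBS and kept at 37 °C, 5% CO2. Media: DMEM for A549 and A375; EMEM for DU145; F-12K for PC-3; McCoy's 5a for HCT-116 and SK-OV-3; RPMI-1640 + insulin 0.2 Units/mL for T-47D. Test compound came from DMSO stocks, with tubercidin as positive control. MTT at 0.5 mg/mL final was added for 2–3 h at 37 °C, then absorbance read at 570 nm. Three repeats; GI50 from sigmoidal fit.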

[2] = tested on: HCT-116 human colon epithelial colorectal carcinoma cells; assay: Click-iT-EdU Alexa Fluor 488 cell proliferation assay; type: cell-based; conditions: read-out: DNA synthesis inhibition, GI50
Outline: (§2)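 Cells were seeded at 800/well in medium with 10% FBS under 5% CO2. HCT-116 grew in McCoy's 5a and T-47D in RPMI-1640 + insulin 0.2 Units/mL. Test compound came from DMSO stocks, with tubercidin as positive control. After 72 h, EdU was added for 2.5 h at 37 °C. Cells were fixed in 4% paraformaldehyde (30 min, RT) and stained with Hoechst 33342. Click-iT Alexa Fluor 488 reaction ran 1 h at RT in the dark. Plates were read by high-content imaging; value from sigmoidal fit.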

[3] = tested on: PC-3 human prostate epithelial adenocarcinoma grade IV cells; assay: MTT cell toxicity assay; type: cell-based; conditions: 72 h, read-out: cancer cell growth inhibition, GI50
Outline: as §1

[4] = tested on: SK-OV-3 human ovary ascites epithelial adenocarcinoma cells; assay: MTT cell toxicity assay; type: cell-based; conditions: read-out: cancer cell growth inhibition, GI50
Outline: as §1

[5] = tested on: A549 human lung epithelial carcinoma cells; assay: MTT cell toxicity assay; type: cell-based; conditions: read-out: cancer cell growth inhibition, GI50
Outline: as §1

[6] = tested on: A375 human skin epithelial malignant melanoma cells; assay: MTT cell toxicity assay; type: cell-based; conditions: read-out: cancer cell growth inhibition, GI50
Outline: as §1

[7] = tested on: HCT-116 human colon epithelial colorectal carcinoma cells; assay: MTT cell toxicity assay; type: cell-based; conditions: read-out: cancer cell growth inhibition, GI50
Outline: as §1

[8] = tested on: T-47D human breast carcinoma cells; assay: Click-iT-EdU Alexa Fluor 488 cell proliferation assay; type: cell-based; conditions: for GI50: 72 h, read-out: DNA synthesis inhibition, GI50; for times more potent than PrTPP: Click-iT-EdU test
Outline: as §2

[9] = tested on: panel of 60 human cancer cell lines; conditions: read-out: NCI60 screen mean GI50; SRB assay; ref NCI60 screen data, NSC 115712; cited from earlier work
[10] = tested on: DU145 human prostate epithelial carcinoma cells; assay: MTT cell toxicity assay; type: cell-based; conditions: read-out: cancer cell growth inhibition, GI50
Outline: as §1

[11] = tested on: panel of 60 human cancer cell lines; assay: NCI60 screen, SRB assay, panel mean; type: cell-based; conditions: for NCI60 screen mean GI, %: single-dose inhibition of cell growth at 10 μM; for GI50: Homo sapiens, read-out: NCI60 screen mean GI50
Outline: (§3)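 Tested on the 60-line human cancer panel by sulforhodamine B assay. The dye binds cell protein under mildly acidic conditions and is extracted with basic medium; bound dye is taken as a proxy for cell mass. A single-dose test at 10 μM gives % growth inhibition; a five-dose test gives GI50.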

[12] = tested on: MDA-MB-435; assay: NCI60 SRB screen; type: cell-based; conditions: Homo sapiens, MDA-MB-435, read-out: growth inhibition
Outline: as §3

[13] = tested on: A498; assay: NCI60 SRB screen; type: cell-based; conditions: Homo sapiens, A498, read-out: growth inhibition
Outline: as §3

[14] = tested on: sea urchin embryos; assay: Phenotypic sea urchin embryo assay; type: in vivo, Paracentrotus lividus
[15] = tested on: SK-MEL-5; assay: NCI60 SRB screen; type: cell-based, human; conditions: NCI60 single dose, SK-MEL-5 melanoma
Outline: as §3

[16] = tested on: MDA-MB-468; assay: NCI60 SRB screen; type: cell-based, human; conditions: NCI60 single dose, MDA-MB-468 breast cancer
Outline: as §3

[17] = tested on: Caco-2 colon adenocarcinoma cells; conditions: read-out: IC50, growth suppression; 24 h treatment; ref [9]; cited from earlier work
[18] = tested on: MCF-7 human breast carcinoma cells; conditions: ref [30]; cited from earlier work

Compound	GI50 ([1]; Homo sapiens, T47D)	GI50 ([2]; Homo sapiens, HCT-116, 72 h)	GI50 ([3]; Homo sapiens)	GI50 ([4]; Homo sapiens, SK-OV-3, 72 h)	GI50 ([5]; Homo sapiens, A549, 72 h)	GI50 ([6]; Homo sapiens, A-375, 72 h)	GI50 ([7]; Homo sapiens, HCT-116, 72 h)	GI50 ([8]; Homo sapiens, T47D)	GI50 ([10]; Homo sapiens, DU-145, 72 h)	NCI60 screen mean GI, % [11]	other results
Nc1ncnc2c1ccn2[C@@H]1O[C@H](CO)[C@@H](O)[C@H]1O [tubercidin, Tubercidin, reference compound]	0.013 ± 0.001 µM	0.0307 ± 0.002 µM	0.076 ± 0.001 µM	0.131 ± 0.002 µM	0.044 ± 0.003 µM	0.043 ± 0.004 µM	0.08 ± 0.004 µM	0.044 ± 0.006 µM	0.256 ± 0.09 µM	–	GI50 [9]: 0.331 µM
COc1cc(CCCO)c(OC)c2c1OCO2 [4a, 3-(4,7-Dimethoxy-1,3-benzodioxol-5-yl)propan-1-ol]	> 250 µM	> 250 µM	> 250 µM	> 250 µM	> 250 µM	> 250 µM	> 250 µM	> 250 µM	> 250 µM	0%	–
COc1cc(CCC[P+](c2ccccc2)(c2ccccc2)c2ccccc2)c(OC)c(OC)c1OC.[I-] [7d, [3-(2,3,4,5-Tetramethoxyphenyl)propyl](triphenyl)phosphonium Iodide]	0.5 ± 0.07 µM	0.681 ± 0.09 µM	3.88 ± 0.55 µM	21.6 ± 1.53 µM	17.9 ± 0.36 µM	2.35 ± 0.24 µM	0.218 ± 0.024 µM	0.613 ± 0.025 µM	8.13 ± 0.15 µM	32.9%	times more potent than PrTPP ([1]; T-47D): 4.8 times; inhibition at 10 µM [12]: ~100%; inhibition at 10 µM [13]: ~100%; times more potent than PrTPP ([8]; T-47D): 5.6 times
COc1cc(CCCO)cc2c1OCO2 [4c, 3-(7-Methoxy-1,3-benzodioxol-5-yl)propan-1-ol]	> 250 µM	> 250 µM	> 250 µM	> 250 µM	> 250 µM	> 250 µM	> 250 µM	> 250 µM	> 250 µM	0%	–
COc1cc(OCCCCCC[P+](c2ccccc2)(c2ccccc2)c2ccccc2)c(OC)c2c1OCO2.[Br-] [compound 11, {6-[(4,7-Dimethoxy-2H-1,3-benzodioxol-5-yl)oxy]hexyl}(triphenyl)phosphonium Bromide]	0.421 ± 0.013 µM	2.83 ± 0.37 µM	0.258 ± 0.026 µM	24.6 ± 2 µM	0.463 ± 0.042 µM	1.93 ± 0.077 µM	1.95 ± 0.21 µM	0.606 ± 0.06 µM	20.8 ± 1.3 µM	–	effect on sea urchin embryo development (in words) ([14]; in vivo): moderate antiproliferative effect on the sea urchin embryos
COc1cc(CCCO)c(OC)c(OC)c1OC [4d, 3-(2,3,4,5-Tetramethoxyphenyl)propan-1-ol]	> 250 µM	> 250 µM	> 250 µM	> 250 µM	> 250 µM	> 250 µM	> 250 µM	> 250 µM	> 250 µM	0%	–
COc1cc(CNC(=O)CCCCC[P+](c2ccccc2)(c2ccccc2)c2ccccc2)c(OC)c2c1OCO2.[Br-] [compound 17, (6-{[(4,7-Dimethoxy-2H-1,3-benzodioxol-5-yl)methyl]amino}-6-oxohexyl)(triphenyl)phosphonium Bromide]	0.256 ± 0.08 µM	–	2.15 ± 0.04 µM	18.9 ± 2.86 µM	9.96 ± 0.22 µM	2.78 ± 0.17 µM	1.05 ± 0.01 µM	–	11.3 ± 0.75 µM	35.8%	number of cancer cell lines with 80–100% growth inhibition ([11]; NCI60 single dose 10 μM): three
[3-(7-Methoxy-1,3-benzodioxol-5-yl)propyl](trimethyl)phosphonium Iodide [7c]	–	–	–	–	–	–	–	–	–	63.9%	times more potent than PrTPP ([1]; T-47D): 239 times; GI50 ([1]; T-47D, MTT assay): 0.01 ± 0.0005 µM; GI50 ([2]; HCT-116, Click-iT-EdU, 72 h): 0.22 ± 0.03 µM; GI50 ([3]; PC-3, MTT assay): 0.41 ± 0.04 µM; GI50 ([4]; SK-OV-3, MTT assay, 72 h): 11 ± 1.4 µM; GI50 ([5]; A549, MTT assay, 72 h): 12.2 ± 0.61 µM; cleavage alteration, EC ([14]; effective threshold concentration, fertilized eggs exposed): >4 µM; effect at 10 μM (in words) [15]: lethal effect; GI50 ([6]; A375, MTT assay, 72 h): 1.08 ± 0.06 µM; effect at 10 μM (in words) [16]: lethal effect; GI50 ([7]; HCT-116, MTT assay, 72 h): 0.331 ± 0.039 µM; number of cancer cell lines with growth inhibited by more than 80% ([11]; NCI60 single dose 10 μM): 18; times more potent than PrTPP ([8]; T-47D): 138 times; GI50 ([8]; T-47D, Click-iT-EdU): 0.025 ± 0.002 µM; GI50 ([10]; DU145, MTT assay, 72 h): 5.12 ± 0.66 µM
COc1c(CCC[P+](c2ccccc2)(c2ccccc2)c2ccccc2)cc2c(c1OC)OCO2.[I-] [7b, [3-(6,7-Dimethoxy-1,3-benzodioxol-5-yl)propyl](triphenyl)phosphonium Iodide]	0.107 ± 0.004 µM	0.405 ± 0.036 µM	0.555 ± 0.049 µM	6.62 ± 0.13 µM	4.64 ± 0.37 µM	0.491 ± 0.019 µM	0.229 ± 0.027 µM	0.118 ± 0.007 µM	3.26 ± 0.36 µM	–	times more potent than PrTPP ([1]; T-47D): 22.3 times; GI50 [11]: 1.58 µM; times more potent than PrTPP ([8]; T-47D): 29.2 times
COc1cc(CCC[P+](c2ccccc2)(c2ccccc2)c2ccccc2)c(OC)c2c1OCO2.[I-] [7a, [3-(4,7-Dimethoxy-1,3-benzodioxol-5-yl)propyl](triphenyl)phosphonium Iodide]	0.089 ± 0.008 µM	0.367 ± 0.05 µM	0.552 ± 0.03 µM	2.42 ± 0.43 µM	3 ± 0.21 µM	0.627 ± 0.085 µM	0.263 ± 0.033 µM	0.104 ± 0.007 µM	2.86 ± 0.4 µM	–	times more potent than PrTPP ([1]; T-47D): 26.9 times; GI50 [11]: 1.66 µM; times more potent than PrTPP ([8]; T-47D): 33.2 times
C=CCc1cc(OC)c2c(c1)OCO2 [1c, myristicin]	113 ± 12.4 µM	> 250 µM	> 250 µM	> 250 µM	> 250 µM	> 250 µM	> 250 µM	> 250 µM	> 250 µM	–	IC50 [17]: 760 µM
CCCCCCCCCCCC[P+](c1ccccc1)(c1ccccc1)c1ccccc1 [dodecyl-TPP]	–	–	–	–	–	–	–	–	–	–	concentration exhibiting cytotoxicity [18]: 250 nM
COc1c(CCCO)cc2c(c1OC)OCO2 [4b, 3-(6,7-Dimethoxy-1,3-benzodioxol-5-yl)propan-1-ol]	> 250 µM	> 250 µM	> 250 µM	> 250 µM	> 250 µM	> 250 µM	> 250 µM	> 250 µM	> 250 µM	0%	–
COc1cc(COC(=O)CCCCC[P+](c2ccccc2)(c2ccccc2)c2ccccc2)c(OC)c2c1OCO2.[Br-] [compound 16, {6-[(4,7-Dimethoxy-2H-1,3-benzodioxol-5-yl)methoxy]-6-oxohexyl}(triphenyl)phosphonium Bromide]	0.43 ± 0.88 µM	–	4.18 ± 0.13 µM	10.2 ± 0.19 µM	18.5 ± 0.67 µM	3.43 ± 0.08 µM	1.07 ± 0.02 µM	–	14.1 ± 0.37 µM	49.2%	number of cancer cell lines with 80–100% growth inhibition ([11]; NCI60 single dose 10 μM): nine
C=CCc1cc(OC)c2c(c1OC)OCO2 [1a, Apiol]	70.7 ± 9.9 µM	> 250 µM	> 250 µM	> 250 µM	> 250 µM	> 250 µM	> 250 µM	> 250 µM	> 250 µM	–	–
